Measurements taken from PMC7583637 (Bioconjugate Chemistry, 2020).
Where a SMILES comes first, the peptide text is derived from it. [ ]: non-standard residue; d: D form. Dip = N[C@H](C(=O)O)C(c1ccccc1)c1ccccc1; Chg = N[C@H](C(=O)O)C1CCCCC1; NMeA = CN[C@@H](C)C(=O)O

Key:
A549 cells [1] = test: AlamarBlue viability assay after lipofection of SMC-PSO conjugates; type: cell-based, human; details: 100 nM, Lipofectamine LTX, 48 h, no TRAIL; for Loss of viability: relative to medium control
Summary of the method: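 A549 cells in DMEM with 10% FCS and 4 mM glutamine (37 °C, 5% CO2) were seeded at 5 × 10³ cells/well and grown 24 h to ~70% confluency. Conjugate in OptiMEM was complexed with PLUS Reagent, then Lipofectamine LTX (20 min, RT), and added at 100 nM final in antibiotic-free medium. After 48 h, cells were PBS-washed and given alamarBlue (1:10 in PBS) for 2 h at 37 °C. Fluorescence was read at 531/590 nm relative to medium control.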

c-FLIP mRNA = test: RT-qPCR of c-FLIP mRNA expression; type: cell-based, human; details: 300 nM, Lipofectamine LTX, 24 h; for Reduction of c-FLIP mRNA levels: A549, relative to reference genes, ΔΔCq, n = 3; for Effect on c-FLIP mRNA levels: A549
c-FLIP = details: 2′-MOE-RNA/DNA gapmer PSOs; cited from earlier work
XIAP L-Bir2-Bir3 = XIAP L-Bir2-Bir3 (Homo sapiens, UniProt P98170); test: Competitive fluorescence polarization binding assay with Smac-1F probe
Chain of XIAP L-Bir2-Bir3 (P98170 120-356): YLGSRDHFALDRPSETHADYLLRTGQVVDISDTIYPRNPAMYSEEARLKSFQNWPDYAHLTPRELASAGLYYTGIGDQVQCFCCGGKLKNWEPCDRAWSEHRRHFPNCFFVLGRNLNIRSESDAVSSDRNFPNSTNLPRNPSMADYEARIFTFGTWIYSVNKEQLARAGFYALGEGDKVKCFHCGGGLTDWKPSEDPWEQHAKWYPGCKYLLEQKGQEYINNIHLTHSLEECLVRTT

A549 cells [2] = test: AlamarBlue viability assay, PNA-CPP and SMC-PNA-CPP conjugates or chloroquine; type: cell-based, human; details: control experiments, Figure S7A
Caspase 3 and 7 activity = test: Caspase 3/7 assay; type: cell-based, human; details: 200 nM conjugate, 2 ng/mL SuperKillerTRAIL, 24 h, DEVD-AFC
Summary of the method: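 A549 cells were seeded in 6-well plates 24 h ahead and lipofected to a final 200 nM with 2 ng/mL SuperKillerTRAIL. After 24 h, cells were harvested and lysed (HEPES/NaCl/EDTA/1% Triton X-100, pH 7.5; 20 min on ice with sonication), and protein was measured by BCA. 35 μg protein was mixed with 2× buffer (HEPES, 20 mM DTT, 20% glycerol, pH 7.5) containing 50 μM DEVD-AFC, 2 h at 37 °C in the dark. […] versus medium-treated control; SD shown.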

A549 cells [3] = details: read-out: IC50, toxicity to A549 cells; cited from earlier work

In the case of “5'-ACTTGTCCCTGCTCCTTGAA-3' (full phosphorothioate, further chemistry not given here) [ISIS 23296, reference compound]”, the Loss of viability (A549 cells [1]) is listed as “ca. 30%”, the “Reduction of c-FLIP mRNA levels” value (c-FLIP mRNA) is listed as “up to 50%” and the “Knockdown reported in original publication” value (c-FLIP) is listed as 70%.

For “5'-AGTTCTCTCTGCCCCTAGAT-3' (phosphorothioate, further chemistry not given here) [unconjugated, scrambled PSO, reference compound]”, the “Effect on viability” value (A549 cells [1]) was “some decrease in viability” and the “Effect on c-FLIP mRNA levels” value (c-FLIP mRNA) was “significant upregulation of c-FLIP levels”.

Compound `CN[C@@H](C)C(=O)N[C@H](C(=O)N1CCC[C@H]1C(=O)N[C@H](C(=O)NCC(N)=O)C(c1ccccc1)c1ccccc1)C1CCCCC1` [SMC, H-MeAla-Chg-Pro-Dip-Gly-NH2] (H-[NMeA][Chg]P[Dip]G-NH2) has an IC50 (XIAP L-Bir2-Bir3) of 4.6 µM.

In the case of `CCN(CC)CCCC(C)Nc1ccnc2cc(Cl)ccc12` (centres unmarked) [chloroquine], the “Concentration up to which viability of A549 cells is not affected” value (A549 cells [2]) is reported as “up to 200 μM”.

For “Ac-Gly-Lys(N3-DBCO-ACTTGTCCCTGCTCCTTGAA)-Dap(AcS-Chg-Pro-Dip)-NH2 [AcSMC-PSO1]”, the Loss of viability (A549 cells [1]) was “ca. 30%”.

Compound “Ac-Gly-Lys(N3-DBCO-ACTTGTCCCTGCTCCTTGAA)-Dap(MeA-Chg-Pro-Dip)-NH2 [SMC-PSO1]” has a Loss of viability (A549 cells [1]) of 40%.

With “Ac-Gly-Lys(N3-DBCO-AGTTCTCTCTGCCCCTAGAT)-Dap(AcS-Chg-Pro-Dip)-NH2 [AcSMC-scrPSO1]” the “Effect on viability” value (A549 cells [1]) was “some decrease in viability”.

With “Ac-Gly-Lys(N3-DBCO-AGTTCTCTCTGCCCCTAGAT)-Dap(MeA-Chg-Pro-Dip)-NH2 [SMC-scrPSO1]” the Loss of viability (A549 cells [1]) was “ca. 30%”.

With “AcS-Chg-Pro-Dip-Gly-Gly-Lys(N3-DBCO-ACTTGTCCCTGCTCCTTGAA)-Dap(AcS-Chg-Pro-Dip)-NH2 [(AcSMC)2-PSO1]” the “Reduction of c-FLIP mRNA levels” value (c-FLIP mRNA) was “around 40%”.

In the case of “AcS-Chg-Pro-Dip-Gly-Gly-Lys(N3-DBCO-AGTTCTCTCTGCCCCTAGAT)-Dap(AcS-Chg-Pro-Dip)-NH2 [(AcSMC)2-scrPSO1]”, the “Effect on c-FLIP mRNA levels” value (c-FLIP mRNA) is reported as “upregulation of c-FLICE did not occur”.

With “MeA-Chg-Pro-Dip-Gly-Gly-Lys(N3-DBCO-ACTTGTCCCTGCTCCTTGAA)-Dap(MeA-Chg-Pro-Dip)-NH2 [(SMC)2-PSO1]” the Loss of viability (A549 cells [1]) was 50–60%, the “Increase of caspase 3/7 activity over background” value (Caspase 3 and 7 activity) was about 40 fold and the “Reduction of c-FLIP mRNA levels” value (c-FLIP mRNA) was “around 40%”.

With “MeA-Chg-Pro-Dip-Gly-Gly-Lys(N3-DBCO-AGTTCTCTCTGCCCCTAGAT)-Dap(MeA-Chg-Pro-Dip)-NH2 [(SMC)2-scrPSO1]” the “Effect on c-FLIP mRNA levels” value (c-FLIP mRNA) was “upregulation of c-FLICE did not occur”.

In the case of Penetratin, the IC50 (A549 cells [3]) is listed as 60.8 µM.

For Transportan, the IC50 (A549 cells [3]) is given as 2.5 µM.

In the case of octaarginine, the IC50 (A549 cells [3]) is listed as over 1000 µM.
